From ChEMBL document CHEMBL1122774, “Tri- and tetrapeptide analogues of kinins as potential renal vasodilators” (J Med Chem, 1984)
Square brackets hold non-standard residues; d marks the D form. Peptide text beside a SMILES is read from it. * marks the point of attachment. ξ: configuration not given here. ξαMeF = CC(N)(Cc1ccccc1)C(=O)O; Bz = O=C(c1ccccc1)*

Test system: Canis familiaris
Assay: In vivo percent change in canine renal blood flow (RBF) at 300 ug/Kg/min.
Assay type: functional, Canis lupus familiaris, Kidney
Method in brief: (§1)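 Primary screen in anesthetized dogs (7-17 kg). Drug infused separately at 3, 30 and 300 µg/(kg min), each infusion lasting 5 min, at about 15-min intervals. Read-outs are renal blood flow, mean arterial blood pressure, heart rate, and RVR (MABP / mean RBF), as percent change. Significance thresholds are defined per number of dogs; n = 1-3 dogs.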

Structure (SMILES)	Change
CC(Cc1ccccc1)(NC(=O)[C@@H]1CCCN1C(=O)c1ccccc1)C(=O)N1CCC[C@H]1C(=O)O (stereo partly drawn) (Bz-Pro-[ξαMeF]-Pro-OH)	0%
CC(Cc1ccc(O)cc1)(NC(=O)[C@@H]1CCCN1C(=O)CCCc1ccc(O)cc1)C(=O)NCCCN.Cl (stereo partly drawn)	10%
COc1ccc(CC(C)(NC(=O)[C@@H]2CCCN2C(=O)CCCc2ccc(O)cc2)C(=O)NCCCN)cc1OC.Cl (stereo partly drawn)	10.5%
CC(Cc1ccccc1)(NC(=O)[C@@H]1CCCN1C(=O)CCCc1ccc(O)cc1)C(=O)NCCCCCC(=O)O (stereo partly drawn)	5%

Test system: Canis familiaris
Assay: In vivo percent change in canine mean arterial blood pressure (MABP) at 300 ug/Kg/min.
Assay type: functional, Canis lupus familiaris
Method in brief: as §1

Structure (SMILES)	Change
CC(Cc1ccccc1)(NC(=O)[C@@H]1CCCN1C(=O)c1ccccc1)C(=O)N1CCC[C@H]1C(=O)O (stereo partly drawn) (Bz-Pro-[ξαMeF]-Pro-OH)	-4%
CC(Cc1ccc(O)cc1)(NC(=O)[C@@H]1CCCN1C(=O)CCCc1ccc(O)cc1)C(=O)NCCCN.Cl (stereo partly drawn)	0%
COc1ccc(CC(C)(NC(=O)[C@@H]2CCCN2C(=O)CCCc2ccc(O)cc2)C(=O)NCCCN)cc1OC.Cl (stereo partly drawn)	-1.5%
CC(Cc1ccccc1)(NC(=O)[C@@H]1CCCN1C(=O)CCCc1ccc(O)cc1)C(=O)NCCCCCC(=O)O (stereo partly drawn)	1%

Test system: Canis familiaris
Assay: In vivo percent change in canine mean arterial blood pressure (MABP) at 3 ug/Kg/min.
Assay type: functional, Canis lupus familiaris
Method in brief: as §1

Structure (SMILES)	Change
CC(Cc1ccccc1)(NC(=O)[C@@H]1CCCN1C(=O)c1ccccc1)C(=O)N1CCC[C@H]1C(=O)O (stereo partly drawn) (Bz-Pro-[ξαMeF]-Pro-OH)	0%
CC(Cc1ccc(O)cc1)(NC(=O)[C@@H]1CCCN1C(=O)CCCc1ccc(O)cc1)C(=O)NCCCN.Cl (stereo partly drawn)	-2%
COc1ccc(CC(C)(NC(=O)[C@@H]2CCCN2C(=O)CCCc2ccc(O)cc2)C(=O)NCCCN)cc1OC.Cl (stereo partly drawn)	1.5%
CC(Cc1ccccc1)(NC(=O)[C@@H]1CCCN1C(=O)CCCc1ccc(O)cc1)C(=O)NCCCCCC(=O)O (stereo partly drawn)	0%

Test system: Canis familiaris
Assay: In vivo percent change in canine renal vascular resistance (RVR) at 3 ug/Kg/min.
Assay type: functional, Canis lupus familiaris
Method in brief: as §1

Structure (SMILES)	Change
CC(Cc1ccccc1)(NC(=O)[C@@H]1CCCN1C(=O)c1ccccc1)C(=O)N1CCC[C@H]1C(=O)O (stereo partly drawn) (Bz-Pro-[ξαMeF]-Pro-OH)	-4%
CC(Cc1ccc(O)cc1)(NC(=O)[C@@H]1CCCN1C(=O)CCCc1ccc(O)cc1)C(=O)NCCCN.Cl (stereo partly drawn)	-9.5%
COc1ccc(CC(C)(NC(=O)[C@@H]2CCCN2C(=O)CCCc2ccc(O)cc2)C(=O)NCCCN)cc1OC.Cl (stereo partly drawn)	-11%
CC(Cc1ccccc1)(NC(=O)[C@@H]1CCCN1C(=O)CCCc1ccc(O)cc1)C(=O)NCCCCCC(=O)O (stereo partly drawn)	-1%

Test system: Canis familiaris
Assay: In vivo percent change in canine heart rate at 3 ug/Kg/min.
Assay type: functional, Canis lupus familiaris
Method in brief: as §1

Structure (SMILES)	Change
CC(Cc1ccccc1)(NC(=O)[C@@H]1CCCN1C(=O)c1ccccc1)C(=O)N1CCC[C@H]1C(=O)O (stereo partly drawn) (Bz-Pro-[ξαMeF]-Pro-OH)	3%
CC(Cc1ccc(O)cc1)(NC(=O)[C@@H]1CCCN1C(=O)CCCc1ccc(O)cc1)C(=O)NCCCN.Cl (stereo partly drawn)	1.5%
COc1ccc(CC(C)(NC(=O)[C@@H]2CCCN2C(=O)CCCc2ccc(O)cc2)C(=O)NCCCN)cc1OC.Cl (stereo partly drawn)	0.5%
CC(Cc1ccccc1)(NC(=O)[C@@H]1CCCN1C(=O)CCCc1ccc(O)cc1)C(=O)NCCCCCC(=O)O (stereo partly drawn)	-4%

Test system: Canis familiaris
Assay: In vivo percent change in canine mean arterial blood pressure (MABP) at 30 ug/Kg/min.
Assay type: functional, Canis lupus familiaris
Method in brief: as §1

Structure (SMILES)	Change
CC(Cc1ccccc1)(NC(=O)[C@@H]1CCCN1C(=O)c1ccccc1)C(=O)N1CCC[C@H]1C(=O)O (stereo partly drawn) (Bz-Pro-[ξαMeF]-Pro-OH)	-5%
CC(Cc1ccc(O)cc1)(NC(=O)[C@@H]1CCCN1C(=O)CCCc1ccc(O)cc1)C(=O)NCCCN.Cl (stereo partly drawn)	1%
COc1ccc(CC(C)(NC(=O)[C@@H]2CCCN2C(=O)CCCc2ccc(O)cc2)C(=O)NCCCN)cc1OC.Cl (stereo partly drawn)	-2%
CC(Cc1ccccc1)(NC(=O)[C@@H]1CCCN1C(=O)CCCc1ccc(O)cc1)C(=O)NCCCCCC(=O)O (stereo partly drawn)	2%

Test system: Canis familiaris
Assay: Renal vasodilator activity in anesthetized dogs and percent change in renal vascular resistance (RVR) was determined at 30 ug/Kg/min
Assay type: functional, Canis lupus familiaris
Method in brief: as §1

Structure (SMILES)	Change
CC(Cc1ccc(O)cc1)(NC(=O)[C@@H]1CCCN1C(=O)CCCc1ccc(O)cc1)C(=O)NCCCN.Cl (stereo partly drawn)	-3%
COc1ccc(CC(C)(NC(=O)[C@@H]2CCCN2C(=O)CCCc2ccc(O)cc2)C(=O)NCCCN)cc1OC.Cl (stereo partly drawn)	-15.5%
CC(Cc1ccccc1)(NC(=O)[C@@H]1CCCN1C(=O)CCCc1ccc(O)cc1)C(=O)NCCCCCC(=O)O (stereo partly drawn)	5%

Test system: Canis familiaris
Assay: In vivo percent change in canine renal vascular resistance (RVR) at 300 ug/Kg/min.
Assay type: functional, Canis lupus familiaris
Method in brief: as §1

Structure (SMILES)	Change
CC(Cc1ccccc1)(NC(=O)[C@@H]1CCCN1C(=O)c1ccccc1)C(=O)N1CCC[C@H]1C(=O)O (stereo partly drawn) (Bz-Pro-[ξαMeF]-Pro-OH)	-4%
CC(Cc1ccc(O)cc1)(NC(=O)[C@@H]1CCCN1C(=O)CCCc1ccc(O)cc1)C(=O)NCCCN.Cl (stereo partly drawn)	8.5%
COc1ccc(CC(C)(NC(=O)[C@@H]2CCCN2C(=O)CCCc2ccc(O)cc2)C(=O)NCCCN)cc1OC.Cl (stereo partly drawn)	-10%
CC(Cc1ccccc1)(NC(=O)[C@@H]1CCCN1C(=O)CCCc1ccc(O)cc1)C(=O)NCCCCCC(=O)O (stereo partly drawn)	-4%

Test system: Canis familiaris
Assay: In vivo percent change in renal blood flow at 30 ug/Kg/min.
Assay type: functional, Canis lupus familiaris, Kidney
Method in brief: as §1

Structure (SMILES)	Change
CC(Cc1ccccc1)(NC(=O)[C@@H]1CCCN1C(=O)c1ccccc1)C(=O)N1CCC[C@H]1C(=O)O (stereo partly drawn) (Bz-Pro-[ξαMeF]-Pro-OH)	0%
CC(Cc1ccc(O)cc1)(NC(=O)[C@@H]1CCCN1C(=O)CCCc1ccc(O)cc1)C(=O)NCCCN.Cl (stereo partly drawn)	3.5%
COc1ccc(CC(C)(NC(=O)[C@@H]2CCCN2C(=O)CCCc2ccc(O)cc2)C(=O)NCCCN)cc1OC.Cl (stereo partly drawn)	16.5%
CC(Cc1ccccc1)(NC(=O)[C@@H]1CCCN1C(=O)CCCc1ccc(O)cc1)C(=O)NCCCCCC(=O)O (stereo partly drawn)	-4%

Test system: Canis familiaris
Assay: In vivo percent change in canine heart rate at 30 ug/Kg/min.
Assay type: functional, Canis lupus familiaris
Method in brief: as §1

Structure (SMILES)	Change
CC(Cc1ccccc1)(NC(=O)[C@@H]1CCCN1C(=O)c1ccccc1)C(=O)N1CCC[C@H]1C(=O)O (stereo partly drawn) (Bz-Pro-[ξαMeF]-Pro-OH)	-6%
CC(Cc1ccc(O)cc1)(NC(=O)[C@@H]1CCCN1C(=O)CCCc1ccc(O)cc1)C(=O)NCCCN.Cl (stereo partly drawn)	4%
COc1ccc(CC(C)(NC(=O)[C@@H]2CCCN2C(=O)CCCc2ccc(O)cc2)C(=O)NCCCN)cc1OC.Cl (stereo partly drawn)	-1%
CC(Cc1ccccc1)(NC(=O)[C@@H]1CCCN1C(=O)CCCc1ccc(O)cc1)C(=O)NCCCCCC(=O)O (stereo partly drawn)	-2%

Test system: Canis familiaris
Assay: In vivo percent change in canine renal vascular resistance (RVR) at 30 ug/Kg/min.
Assay type: functional, Canis lupus familiaris
Method in brief: as §1

Structure (SMILES)	Change
CC(Cc1ccccc1)(NC(=O)[C@@H]1CCCN1C(=O)c1ccccc1)C(=O)N1CCC[C@H]1C(=O)O (stereo partly drawn) (Bz-Pro-[ξαMeF]-Pro-OH)	-5%

Test system: Canis familiaris
Assay: In vivo percent change in canine renal blood flow (RBF) at 3 ug/Kg/min.
Assay type: functional, Canis lupus familiaris, Kidney
Method in brief: as §1

Structure (SMILES)	Change
CC(Cc1ccccc1)(NC(=O)[C@@H]1CCCN1C(=O)c1ccccc1)C(=O)N1CCC[C@H]1C(=O)O (stereo partly drawn) (Bz-Pro-[ξαMeF]-Pro-OH)	4%
CC(Cc1ccc(O)cc1)(NC(=O)[C@@H]1CCCN1C(=O)CCCc1ccc(O)cc1)C(=O)NCCCN.Cl (stereo partly drawn)	8.5%
COc1ccc(CC(C)(NC(=O)[C@@H]2CCCN2C(=O)CCCc2ccc(O)cc2)C(=O)NCCCN)cc1OC.Cl (stereo partly drawn)	13.5%
CC(Cc1ccccc1)(NC(=O)[C@@H]1CCCN1C(=O)CCCc1ccc(O)cc1)C(=O)NCCCCCC(=O)O (stereo partly drawn)	1%

Test system: Canis familiaris
Assay: In vivo percent change in canine heart rate at 300 ug/Kg/min.
Assay type: functional, Canis lupus familiaris
Method in brief: as §1

Structure (SMILES)	Change
CC(Cc1ccccc1)(NC(=O)[C@@H]1CCCN1C(=O)c1ccccc1)C(=O)N1CCC[C@H]1C(=O)O (stereo partly drawn) (Bz-Pro-[ξαMeF]-Pro-OH)	0%
CC(Cc1ccc(O)cc1)(NC(=O)[C@@H]1CCCN1C(=O)CCCc1ccc(O)cc1)C(=O)NCCCN.Cl (stereo partly drawn)	3.5%
COc1ccc(CC(C)(NC(=O)[C@@H]2CCCN2C(=O)CCCc2ccc(O)cc2)C(=O)NCCCN)cc1OC.Cl (stereo partly drawn)	1.5%
CC(Cc1ccccc1)(NC(=O)[C@@H]1CCCN1C(=O)CCCc1ccc(O)cc1)C(=O)NCCCCCC(=O)O (stereo partly drawn)	-6%
